Active and inactive are the calls of the source. No cut-off for these calls is given here.
Assays:
[1] = biological target: T1, NAD-dependent protein deacylase sirtuin-6 (Homo sapiens, UniProt Q8N6T7); assay: Activation of N-terminal his-tagged human SIRT6 expressed in Escherichia coli M15 [pREP4] assessed as increase in peptide demyristoylation at 100 uM incubated for 120 mins using Ac-EALPKK(Myr)-AMC substrate by FDL assay relative to control
How it was run: (§1)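 Demyristoylation: 1 µM recombinant SIRT6 preincubated with compound for 20 min at 37 °C in 50 mM Tris-HCl pH 8.0, BSA 1 mg/mL, 1 mM DTT, with 10 µM Ac-EALPKK(Myr)-AMC. Started with 1 mM NAD and run 120 min at 37 °C. Developed 120 min at 37 °C with 5 mg/mL trypsin/8 mM nicotinamide. Fluorescence read. Mean ± s.d., triplicate wells, three independent experiments.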

[2] = biological target: T1, NAD-dependent protein deacylase sirtuin-6; assay: Activation of N-terminal his-tagged human SIRT6 expressed in Escherichia coli M15 [pREP4] assessed as increase in peptide demyristoylation incubated for 120 mins using Ac-EALPKK(Myr)-AMC substrate by FDL assay relative to control
How it was run: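 Demyristoylation: 1 µM recombinant SIRT6 preincubated with compound for 20 min at 37 °C in 50 mM Tris-HCl pH 8.0, BSA 1 mg/mL, 1 mM DTT, with 10 µM Ac-EALPKK(Myr)-AMC. Fluorescence read. Mean ± s.d., triplicate wells, three independent experiments.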

[3] = biological target: T1, NAD-dependent protein deacylase sirtuin-6; assay: Activation of N-terminal his-tagged human SIRT6 expressed in Escherichia coli M15 [pREP4] assessed as increase in peptide demyristoylation at 20 uM incubated for 120 mins using Ac-EALPKK(Myr)-AMC substrate by FDL assay relative to control; how it was run: as §1
PANC-1 [4] = assay: Antiproliferative activity against human PANC1 cells assessed as reduction in cell viability incubated for 72 hrs by MTT assay; format: functional, cell-based; settings: PANC-1, 72 h
How it was run: (§2)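 PDAC cells grown in DMEM or RPMI1640 with 10% FBS and penicillin/streptomycin at 37 °C, 5% CO2. Plated in triplicate, then treated with a concentration series for 72 h. Viability read by MTT. IC50 calculated from dose-response curves.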

BXPC-3 = assay: Antiproliferative activity against human BxPC3 cells assessed as reduction in cell viability incubated for 72 hrs by MTT assay; format: functional, cell-based; settings: BXPC-3, 72 h; how it was run: as §2
MIA PaCa-2 = assay: Antiproliferative activity against human MIAPaCa2 cells assessed as reduction in cell viability incubated for 72 hrs by MTT assay; format: functional, cell-based; settings: MIA PaCa-2, 72 h; how it was run: as §2
ASPC1 = assay: Antiproliferative activity against human AsPC1 cells assessed as reduction in cell viability incubated for 72 hrs by MTT assay; format: functional, cell-based; settings: ASPC1, 72 h; how it was run: as §2
PANC-1 [5] = assay: Antitumor activity against human PANC1 cells xenografted in BALB/c nude mouse assessed as inhibition of tumor growth at 150 mg/kg/day, po for 30 days relative to control; format: functional; settings: PANC-1, po, 720 h, read-out: TGI
How it was run: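 Female BALB/c nude mice, 6-8 weeks old, injected subcutaneously in the right flank with 5×10^6–1×10^7 PANC-1 cells. At 130-150 mm³, mice randomized into 4 groups (n = 6) and dosed orally once daily for 30 days against vehicle. Tumor volume followed over time. Inhibition rate assessed against control.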

T1 sequence (Q8N6T7 whole entry): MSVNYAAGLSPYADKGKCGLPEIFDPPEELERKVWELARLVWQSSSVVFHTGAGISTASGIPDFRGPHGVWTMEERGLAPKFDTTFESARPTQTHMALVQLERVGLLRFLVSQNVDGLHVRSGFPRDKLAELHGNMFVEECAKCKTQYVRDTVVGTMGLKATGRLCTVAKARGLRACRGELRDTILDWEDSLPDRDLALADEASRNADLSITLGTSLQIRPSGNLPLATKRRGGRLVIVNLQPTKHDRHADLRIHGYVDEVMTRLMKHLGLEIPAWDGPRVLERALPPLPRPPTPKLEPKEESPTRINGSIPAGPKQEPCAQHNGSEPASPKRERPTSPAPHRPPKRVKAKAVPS

SMILES	Activity [1]	EC1.5 [2]	Activity [3]	also measured
COC(=O)c1c2c(c3ccccc3c1O)OC(C)(C)C=C2	Active	228 µM	–	–
COc1ccc(-c2cc(C(=O)Nc3ccc(Cl)c(Cl)c3)c3ccccc3n2)cc1OC	Active	27.1 µM	148%	–
COc1ccccc1C(=O)Nc1cc2c(cc1N1CCCCC1)n(C)c(=O)n2C	Active	110 µM	–	–
COC(=O)c1cc(NS(=O)(=O)c2cc(Cl)cc(Cl)c2)ccc1S(=O)(=O)Nc1cc(Br)c(F)cc1C	–	–	–	IC50 (PANC-1 [4]): 35.2 µM; IC50 (BXPC-3): 58 µM; IC50 (MIA PaCa-2): 55.6 µM; IC50 (ASPC1): 50.5 µM; inhibition in vivo at 150 mg/kg/day (PANC-1 [5]): 78%
Cc1cc(Nc2cc(CN3CCOCC3)c3nc(C)c(Cc4ccc(Cl)cc4F)n3n2)n[nH]1	Active	118 µM	–	–
Cc1ccc(-c2cc(C(=O)Nc3cc(C(F)(F)F)ccc3Cl)c3ccccc3n2)o1	–	18.6 µM	184%	–
COc1ccc(-c2cc(C(=O)NCc3ccc(Cl)c(Cl)c3)c3ccccc3n2)cc1OC	–	8.14 µM	260%	–
COc1ccc(-c2cc(C(=O)Nc3cc(C(F)(F)F)ccc3Cl)c3ccccc3n2)cc1OC	–	2.84 µM	365%	–
O=C(NCc1ccc(Cl)c(Cl)c1)c1cc(-c2cc3ccccc3o2)nc2ccccc12	–	5.91 µM	314%	–
Cc1ccc(C)c(NC(=O)c2cc(-c3cc4ccccc4o3)nc3ccccc23)c1	–	3.47 µM	349%	–

Source: ChEMBL document CHEMBL4622973, “Discovery of Potent Small-Molecule SIRT6 Activators: Structure-Activity Relationship and Anti-Pancreatic Ductal Adenocarcinoma Activity” (J Med Chem, 2020)
